Results published in ChEMBL document CHEMBL1156857, “N-Acetamideindolecarboxylic acid allosteric 'finger-loop' inhibitors of the hepatitis C virus NS5B polymerase: discovery and initial optimization studies” (Bioorg Med Chem Lett, 2010).
pEC50, pIC50: −log10 of the molar value.

Experiments:
[1] = Inhibition of histidine-tagged HCV NS5Bdelta21 by scintillation proximity assay; parameters: species or system Hepacivirus hominis
Method in brief: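 Soluble truncated NS5B at 12 nM. Reaction contains 0.01% w/v BSA, with no dodecyl-β-D-maltoside or IGEPAL. Other conditions follow an earlier method. IC50 is the mean of duplicate experiments on two separate weighings.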

[2] = Inhibition of calf thymus DNA-directed RNA polymerase 2; parameters: species or system Bos taurus
Hepatitis C virus = test: Antiviral activity against Hepatitis C virus subtype 1b infected in human Huh7 cells assessed as inhibition of viral RNA replication; type: functional, organism-based, Hepacivirus hominis, genotype 1b, Huh-7; settings: for pEC50: Hepatitis C virus, genotype 1b, Huh-7, read-out: EC50
Method in brief: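 Stable subgenomic HCV genotype 1b replicon in Huh-7 cells carrying a modified luciferase reporter. EC50 from duplicate or more determinations. Some inhibitors were also run in a 72 h replicon format, with HCV RNA normalized to total cellular RNA. Cytotoxicity checked as TC50.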

| SMILES | pIC50 [1] | pIC50 [2] | pEC50 (Hepatitis C virus) | EC50 (Hepatitis C virus; huh-7) |
| --- | --- | --- | --- | --- |
| O=C(O)c1ccc(Cn2c(-c3ccoc3)c(C3CCCCC3)c3ccc(C(=O)O)cc32)cc1 | 7.40 | – | – | – |
| O=C(O)c1ccc2c(C3CCCCC3)c(-c3cc4ccccc4s3)n(CC(=O)N3CCOCC3)c2c1 | 6.80 | < 3.60 | 5.96 | – |
| O=C(O)c1ccc2c(c1)nc(-c1ccoc1)n2C1CCCCC1 | 5.96 | – | – | Not Active |
| O=C(O)c1ccc2c(C3CCCCC3)c(-c3ccoc3)n(CCO)c2c1 | 7.00 | – | < 5.00 | – |
| CC(C)NC(=O)Cn1c(-c2ccoc2)c(C2CCCCC2)c2ccc(C(=O)O)cc21 | 7.30 | < 3.60 | – | – |
| O=C(Cn1c(-c2ccoc2)c(C2CCCCC2)c2ccc(C(=O)O)cc21)Nc1ccccc1 | 7.10 | < 3.60 | – | – |
| Cc1cccc(C)c1Cn1c(-c2ccoc2)c(C2CCCCC2)c2ccc(C(=O)O)cc21 | < 3.86 | – | – | – |
| CC(C(=O)O)n1c(-c2ccoc2)c(C2CCCCC2)c2ccc(C(=O)O)cc21 (racemic) | 5.55 | – | – | – |
| CCOC(=O)Cn1c(-c2ccoc2)c(C2CCCCC2)c2ccc(C(=O)O)cc21 | 7.05 | – | 5.07 | – |
| Cc1ccccc1Cn1c(-c2ccoc2)c(C2CCCCC2)c2ccc(C(=O)O)cc21 | 6.54 | – | – | – |
| O=C(Cn1c(-c2ccoc2)c(C2CCCCC2)c2ccc(C(=O)O)cc21)NCc1ccccc1 | 7.22 | < 3.60 | – | – |
| Nc1cccc(Cn2c(-c3ccoc3)c(C3CCCCC3)c3ccc(C(=O)O)cc32)c1 | 6.89 | – | < 5.10 | – |
| O=C(O)c1ccc2c(C3CCCCC3)c(-c3ccoc3)n(CC(=O)N3CCCC3)c2c1 | 7.40 | < 3.60 | – | – |
| NC(=O)Cn1c(-c2ccoc2)c(C2CCCCC2)c2ccc(C(=O)O)cc21 | 7.40 | – | 5.62 | – |
| O=C(O)c1ccc2c(C3CCCCC3)c(-c3cnccn3)n(CC(=O)N3CCOCC3)c2c1 | 7.00 | < 3.60 | – | – |
| O=C(O)c1ccc2c(C3CCCCC3)c(-c3ccoc3)[nH]c2c1 | 7.52 | – | 5.17 | – |
| COCCNC(=O)Cn1c(-c2ccoc2)c(C2CCCCC2)c2ccc(C(=O)O)cc21 | 7.30 | < 3.60 | – | – |

| SMILES | pIC50 [1] | pIC50 [2] | pEC50 (Hepatitis C virus) | EC50 (Hepatitis C virus; huh-7) |
| --- | --- | --- | --- | --- |
| Cn1c(-c2ccoc2)c(C2CCCCC2)c2ccc(C(=O)N[C@@H](Cc3c[nH]c4ccc(O)cc34)c3cscn3)cc21 | 7.00 | – | 7.30 | – |
| CCN(Cc1ccncc1)C(=O)Cn1c(-c2ccoc2)c(C2CCCCC2)c2ccc(C(=O)O)cc21 | 7.40 | < 3.60 | – | – |
| C=CCn1c(-c2ccoc2)c(C2CCCCC2)c2ccc(C(=O)O)cc21 | 7.10 | – | < 5.00 | – |
| O=C(O)c1ccc2c(C3CCCCC3)c(-c3ccccn3)n(CC(=O)N3CCC(N4CCCC4)CC3)c2c1 | – | < 3.60 | – | – |
| CCn1c(-c2ccoc2)c(C2CCCCC2)c2ccc(C(=O)O)cc21 | 7.15 | – | < 5.00 | – |
| O=C(Cn1c(-c2ccoc2)c(C2CCCCC2)c2ccc(C(=O)O)cc21)NCC1CCCCC1 | 6.92 | < 3.60 | – | – |
| CN(C)C(=O)Cn1c(-c2cnccn2)c(C2CCCCC2)c2ccc(C(=O)O)cc21 | 6.80 | < 3.60 | – | – |
| CN(C(=O)Cn1c(-c2ccoc2)c(C2CCCCC2)c2ccc(C(=O)O)cc21)C1CCCCC1 | 6.96 | < 3.60 | – | – |
| O=C(O)c1ccc2c(C3CCCCC3)c(-c3ccoc3)n(Cc3ccccc3)c2c1 | 6.60 | – | – | – |
| C=C(C)n1c(-c2ccoc2)c(C2CCCCC2)c2ccc(C(=O)O)cc21 | 6.44 | – | < 5.00 | – |
| O=C(O)c1ccc2c(C3CCCCC3)c(-c3ccoc3)n(Cc3ccccn3)c2c1 | 6.89 | – | – | – |
| O=C(O)CCn1c(-c2ccoc2)c(C2CCCCC2)c2ccc(C(=O)O)cc21 | 6.68 | – | – | – |
| O=C(O)Cn1c(-c2ccoc2)c(C2CCCCC2)c2ccc(C(=O)O)cc21 | 7.22 | – | – | – |
| Nc1ccccc1Cn1c(-c2ccoc2)c(C2CCCCC2)c2ccc(C(=O)O)cc21 | 7.05 | – | 5.54 | – |
| O=C(O)c1ccc2c(C3CCCCC3)c(-c3ccccn3)n(CC(=O)N3CCOCC3)c2c1 | – | < 3.60 | – | – |
| O=C(O)c1cccc(Cn2c(-c3ccoc3)c(C3CCCCC3)c3ccc(C(=O)O)cc32)c1 | 7.15 | – | – | – |
